Laboratory results published in ChEMBL document CHEMBL4316619 (Bioorg Med Chem Lett, 2019).
Active and inactive are the calls of the source. The rule behind the calls is not given here.

Experiments:
[1] = Stability of the compound in mouse liver microsomes assessed as parent compound remaining measured immediately; assay type: ADME, Microsome; conditions: read-out: Stability
In short: (§1)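 Mouse liver microsomes; percent parent compound remaining measured at 0, 15 and 30 min.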

[2] = Aqueous kinetic solubility of the compound; assay type: physicochemical; conditions: buffer
[3] = Drug level in C57BL/6 mouse plasma at 30 mg/kg, ip measured at 0.083 hrs; assay type: ADME, organism-based
In short: (§2)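 Male C57BL/6 mice received a single intraperitoneal dose of 30 mg/kg (N=3). Compound concentrations were followed over time in plasma, liver and lung. Tmax, Cmax, terminal t1/2, AUClast and AUCINF were derived from the mean concentration-time profiles.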

MDCK [4] = assay: Cytotoxicity against MDCK cells assessed as reduction in cell viability up to 100 uM measured after 48 hrs by CellTiter Glo assay; assay type: cell-based, Canis lupus familiaris; conditions: dog
In short: (§3)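 MDCK cells were incubated with compound under the conditions of the 48 h replication assay. Cytotoxicity was read with the CellTiter-Glo ATP viability assay. Follow-up viability testing used 5, 10, 50 and 100 μM.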

[5] = AUClast in C57BL/6 mouse plasma at 30 mg/kg, ip; assay type: ADME, organism-based; design: dose 30 mg/kg, route intraperitoneal, time 0 - last; in short: as §2
[6] = biological target: Non-structural protein 1 (Influenza A virus (strain A/Puerto Rico/8/1934 H1N1)) (UniProt P03496); assay: Inhibition of NS1 in Influenza A virus A/PR/8/34 (H1N1) infected in MDCK cells assessed as restoration of protein-induced reduction in IFN-beta mRNA expression at 20 uM measured after 6 hrs by RT-PCR analysis; assay type: cell-based; conditions: Influenza A virus (A/Puerto Rico/8/1934(H1N1))
Chain of Non-structural protein 1 (Influenza A virus (strain A/Puerto Rico/8/1934 H1N1)) (P03496 whole entry): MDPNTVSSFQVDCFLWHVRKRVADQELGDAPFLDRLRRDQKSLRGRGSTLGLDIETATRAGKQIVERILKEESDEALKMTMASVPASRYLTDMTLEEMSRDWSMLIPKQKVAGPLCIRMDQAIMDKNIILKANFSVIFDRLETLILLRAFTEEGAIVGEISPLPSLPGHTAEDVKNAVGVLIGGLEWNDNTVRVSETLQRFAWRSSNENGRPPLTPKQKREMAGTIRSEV
In short: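 MDCK cells infected with A/PR/8/34 at MOI 2 and incubated 6 h with compound at 20 μM. Cells harvested; IFN-β and β-actin mRNA detected by RT-PCR. Poly(I:C) lane serves as positive control for IFN-β induction.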

[7] = Drug level in C57BL/6 mouse plasma at 30 mg/kg, ip measured at 4 hrs; assay type: ADME, organism-based
In short: (§4)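 Male C57BL/6 mice, single intraperitoneal 30 mg/kg dose, N=3. Plasma, liver and lung concentrations followed over time to give concentration-time profiles, from which Tmax, Cmax, terminal t1/2, AUClast and AUCINF were derived.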

[8] = Drug level in C57BL/6 mouse lung at 30 mg/kg, ip measured at 0.25 hrs; assay type: ADME, organism-based; conditions: in vivo; in short: as §2
[9] = Drug level in C57BL/6 mouse lung at 30 mg/kg, ip measured at 4 hrs; assay type: ADME, organism-based; conditions: in vivo; in short: as §2
[10] = Apparent permeability across basolateral to apical side in human Caco2 cells measured after 2 hrs; assay type: ADME, cell-based; conditions: caco-2, 2 h
In short: (§5)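 Permeability was measured across Caco-2 monolayers in both directions, apical to basolateral and basolateral to apical. […] Runs were done with and without 3% BSA, and mass recovery (%) was reported for each direction. Efflux ratio = Papp B→A / Papp A→B.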

Influenza B virus = assay: Antiviral activity against Influenza B virus (B/Brisbane/60/2008) infected in MDCK cells assessed as reduction in virus-induced cytopathic effect measured on day 5 by Celltiter-Glo luminescence assay; assay type: functional, organism-based
[11] = Drug level in C57BL/6 mouse plasma at 30 mg/kg, ip measured at 0.5 hrs; assay type: ADME, organism-based; in short: as §4
[12] = Apparent permeability across basolateral to apical side in human Caco2 cells assessed as drug recovery; assay type: ADME, cell-based; conditions: caco-2; in short: as §5
[13] = Drug level in C57BL/6 mouse plasma at 30 mg/kg, ip measured at 48 hrs; assay type: ADME, organism-based; in short: as §4
[14] = Drug level in C57BL/6 mouse plasma at 30 mg/kg, ip measured at 1 hrs; assay type: ADME, organism-based; in short: as §4
[15] = Drug level in C57BL/6 mouse plasma at 30 mg/kg, ip measured at 3 hrs; assay type: ADME, organism-based; in short: as §4
[16] = Cmax in C57BL/6 mouse plasma at 30 mg/kg, ip; assay type: ADME, organism-based; design: dose 30 mg/kg, route intraperitoneal; conditions: mouse, in vivo; in short: as §2
[17] = Drug level in C57BL/6 mouse plasma at 30 mg/kg, ip measured at 2 hrs; assay type: ADME, organism-based; in short: as §4
[18] = Toxicity in C57BL/6 mouse assessed as effect on lungs at 30 mg/kg, ip; assay type: organism-based; conditions: in vivo
[19] = Toxicity in C57BL/6 mouse assessed as effect on liver at 30 mg/kg, ip; assay type: organism-based; conditions: in vivo
[20] = Apparent permeability across apical to basolateral side in human Caco2 cells assessed as drug recovery; assay type: ADME, cell-based; conditions: caco-2; in short: as §5
[21] = AUC (infinity) in C57BL/6 mouse liver at 30 mg/kg, ip; assay type: ADME, organism-based; design: dose 30 mg/kg, time infinity, route intraperitoneal; in short: as §2
[22] = Drug level in C57BL/6 mouse lung at 30 mg/kg, ip measured at 3 hrs; assay type: ADME, organism-based; conditions: in vivo; in short: as §2
[23] = Terminal half life in C57BL/6 mouse lung at 30 mg/kg, ip; assay type: ADME, organism-based; conditions: read-out: beta t1/2 (converted); in short: as §4
[24] = Drug level in C57BL/6 mouse liver at 30 mg/kg, ip measured at 0.25 hrs; assay type: ADME, organism-based; conditions: in vivo; in short: as §2
[25] = Drug level in C57BL/6 mouse plasma at 30 mg/kg, ip measured at 8 hrs; assay type: ADME, organism-based; in short: as §4
[26] = Apparent permeability across apical to basolateral side in human Caco2 cells assessed as drug recovery in presence of 3% BSA; assay type: ADME, cell-based; conditions: caco-2; in short: as §5
[27] = Drug level in C57BL/6 mouse plasma at 30 mg/kg, ip measured at 0.25 hrs; assay type: ADME, organism-based; in short: as §4
[28] = Drug level in C57BL/6 mouse lung at 30 mg/kg, ip measured at 0.5 hrs; assay type: ADME, organism-based; conditions: in vivo; in short: as §2
MDCK [29] = assay: Cytotoxicity against MDCK cells assessed as reduction in cell viability measured after 48 hrs by CellTiter Glo assay; assay type: cell-based, Canis lupus familiaris; conditions: dog; in short: as §3
Influenza A virus = assay: Effect on NS1 protein expression in Influenza A virus A/PR/8/34 (H1N1) infected in MDCK cells at 20 uM by Western blot analysis; assay type: functional, organism-based; conditions: A/Puerto Rico/8/1934(H1N1)
In short: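 MDCK cells, uninfected or infected with A/PR/8/34, treated with DMSO or compound at 20 μM. NS1 protein detected by Western blot, with α-tubulin as loading control.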

[30] = Drug level in C57BL/6 mouse lung at 30 mg/kg, ip measured at 24 hrs; assay type: ADME, organism-based; conditions: in vivo; in short: as §2
[31] = Apparent permeability across apical to basolateral side in human Caco2 cells measured after 2 hrs; assay type: ADME, cell-based; conditions: caco-2, 2 h; in short: as §5
[32] = Apparent permeability across apical to basolateral side in human Caco2 cells measured after 2 hrs in presence of 3% BSA; assay type: ADME, cell-based; conditions: caco-2, 2 h; in short: as §5
[33] = AUClast in C57BL/6 mouse liver at 30 mg/kg, ip; assay type: ADME, organism-based; design: dose 30 mg/kg, time 0 - last, route intraperitoneal; in short: as §2
[34] = Cmax in C57BL/6 mouse liver at 30 mg/kg, ip; assay type: ADME, organism-based; design: dose 30 mg/kg, route intraperitoneal; in short: as §2
[35] = Drug level in C57BL/6 mouse liver at 30 mg/kg, ip measured at 4 hrs; assay type: ADME, organism-based; conditions: in vivo; in short: as §2
[36] = Drug level in C57BL/6 mouse liver at 30 mg/kg, ip measured at 1 hrs; assay type: ADME, organism-based; conditions: in vivo; in short: as §2
[37] = Stability of the compound in mouse liver microsomes assessed as parent compound remaining measured after 30 mins; assay type: ADME, Microsome; conditions: read-out: Stability; in short: as §1
[38] = Cmax in C57BL/6 mouse lung at 30 mg/kg, ip; assay type: ADME, organism-based; design: dose 30 mg/kg, route intraperitoneal; in short: as §2
[39] = Drug level in C57BL/6 mouse liver at 30 mg/kg, ip measured at 12 hrs; assay type: ADME, organism-based; conditions: in vivo; in short: as §2
[40] = AUC (infinity) in C57BL/6 mouse lung at 30 mg/kg, ip; assay type: ADME, organism-based; design: dose 30 mg/kg, route intraperitoneal, time infinity; in short: as §2
[41] = Drug level in C57BL/6 mouse liver at 30 mg/kg, ip measured at 0.083 hrs; assay type: ADME, organism-based; conditions: in vivo; in short: as §2

Work on `COc1cc(-c2ccnc3c2c(C)nn3-c2ccc(C(F)(F)F)cc2)ccc1O` yielded a remaining at 0 min [1] of 100%, a Kinetic_solubility [2] of 3.1 µM and a concentration at 0.083 h [3] of 2950 nM. For the same molecule, the Activity (MDCK [4]) was “Non-Toxic”, the AUC(0-t) [5] was 7660 ng·h/mL and the inhibition [6] was “Active”. The concentration at 4 h [7] was 1200 nM, the Drug uptake [8] was 46490 nmol/kg and the Drug uptake [9] was 11477 nmol/kg. For the same molecule, the Papp [10] was 0.23 ×10⁻⁶ cm/s, the Activity (Influenza B virus) was “inactive” and the concentration at 0.5 h [11] was 5760 nM. For the same molecule, the Drug recovery [12] was 9%, the concentration at 48 h [13] was 3 nM and the concentration at 1 h [14] was 5120 nM. It also gave a concentration at 3 h [15] of 1730 nM, a Cmax [16] of 2437 ng/mL and a concentration at 2 h [17] of 2530 nM. For the same molecule, the Activity [18] was “Non-Toxic”, the Activity [19] was “Non-Toxic” and the Drug recovery [20] was 5%. It also gave an AUC(0-inf) [21] of 80300 ng·h/mL, a Drug uptake [22] of 10951 nmol/kg and a half-life [23] of 4.5 h. For the same molecule, the Drug uptake [24] was 124197 nmol/kg, the concentration at 8 h [25] was 555 nM and the Drug recovery [26] was 49%. For the same molecule, the concentration at 0.25 h [27] was 6100 nM, the Drug uptake [28] was 36057 nmol/kg and the Activity (MDCK [29]) was “Non-Toxic”. The Activity (Influenza A virus) was “inactive”, the Drug uptake [30] was 168 nmol/kg and the Papp [31] was 0.1 ×10⁻⁶ cm/s. For the same molecule, the Papp [32] was 0.22 ×10⁻⁶ cm/s, the AUC(0-t) [33] was 80200 ng·h/mL and the Cmax [34] was 49600 ng/mL. For the same molecule, the Drug uptake [35] was 13997 nmol/kg, the Drug uptake [36] was 44487 nmol/kg and the remaining at 0.5 h [37] was 45%. It also gave a Cmax [38] of 18600 ng/mL, a Drug uptake [39] of 1984 nmol/kg and an AUC(0-inf) [40] of 53900 ng·h/mL. The Drug uptake [41] was 114014 nmol/kg.
